# Measured values taken from ChEMBL document CHEMBL2434932, “Design, synthesis and biological evaluation of a novel class of potent TGR5 agonists based on a 4-phenyl pyridine scaffold” (Eur J Med Chem, 2013).
# Activity calls are given as the source filed them. The calls are words filed in the database; no cut-off is given here.
# Experiments:
# [1] = target: T1, G-protein coupled bile acid receptor 1 (Homo sapiens) (UniProt Q8TDU6); assay: Agonist activity at human TGR5 expressed in HEK293 cells assessed CRE-induced luciferase activity at 10 uM after 5.5 hrs by reporter gene assay; type: functional, cell-based
# T1 sequence (whole entry): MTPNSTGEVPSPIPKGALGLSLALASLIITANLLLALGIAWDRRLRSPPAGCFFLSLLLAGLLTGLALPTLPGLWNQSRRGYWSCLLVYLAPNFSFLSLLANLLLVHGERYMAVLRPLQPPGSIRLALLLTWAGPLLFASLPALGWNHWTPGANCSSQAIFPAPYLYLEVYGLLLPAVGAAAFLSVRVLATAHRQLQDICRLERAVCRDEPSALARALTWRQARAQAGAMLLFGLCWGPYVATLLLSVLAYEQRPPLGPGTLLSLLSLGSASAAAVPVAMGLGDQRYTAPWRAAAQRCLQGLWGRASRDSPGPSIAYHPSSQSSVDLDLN
# [2] = target: T2, G-protein coupled bile acid receptor 1 (Mus musculus) (UniProt Q80SS6); assay: Agonist activity at mouse TGR5 expressed in HEK293 cells assessed CRE-induced luciferase activity after 5.5 hrs by reporter gene assay relative to control; type: functional, cell-based; parameters: concentration or dose not given beside the values
# T2 sequence (whole entry): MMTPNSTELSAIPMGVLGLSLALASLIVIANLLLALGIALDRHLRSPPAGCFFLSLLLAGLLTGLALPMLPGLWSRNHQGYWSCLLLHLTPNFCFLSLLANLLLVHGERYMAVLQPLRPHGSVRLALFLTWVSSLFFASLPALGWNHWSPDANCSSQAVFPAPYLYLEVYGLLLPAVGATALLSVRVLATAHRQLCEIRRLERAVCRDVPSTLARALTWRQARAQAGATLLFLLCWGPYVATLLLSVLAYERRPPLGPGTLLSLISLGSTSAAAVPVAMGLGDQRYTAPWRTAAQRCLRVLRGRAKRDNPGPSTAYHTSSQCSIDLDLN
# Summary of the method: (§1)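 HEK293 cells were stably transfected with a human or mouse TGR5 expression plasmid plus a CRE-driven luciferase reporter (pGL4.29). Cells were seeded and incubated overnight in DMEM with 10% FBS at 37 °C in 5% CO2, then exposed in fresh medium to a range of test concentrations. Luciferase read-out. Max effect % was scaled from DMSO vehicle (0%) to the INT-777 reference (100%). EC50 was taken from at least two independent experiments at eight concentrations each, mean ± SD.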
# [3] = target: T3, G-protein coupled bile acid receptor 1 (Mus musculus, UniProt Q80SS6); assay: Agonist activity at mouse TGR5 expressed in HEK293 cells assessed CRE-induced luciferase activity after 5.5 hrs by reporter gene assay; type: functional, cell-based
# T3 sequence (Q80SS6 whole entry): T2 sequence (whole entry)
# Summary of the method: as §1, with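 “read-out.” for “read-out. Max effect % was scaled from DMSO vehicle (0%) to the INT-777 reference (100%).”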
# [4] = target: T4, G-protein coupled bile acid receptor 1 (Homo sapiens, UniProt Q8TDU6); assay: Agonist activity at human TGR5 expressed in HEK293 cells assessed CRE-induced luciferase activity after 5.5 hrs by reporter gene assay; type: functional, cell-based
# T4 sequence (Q8TDU6 whole entry): T1 sequence (whole entry)
# [5] = Half life in Sprague-Dawley rat at 5 mg/kg, po; type: ADME, organism-based; parameters: dose 5 mg/kg, route oral; details: in vivo
# Summary of the method: (§2)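 Male SD rats, n = 6 per group, dosed orally at 5 mg/kg as a 0.25% CMC-Na formulation. PK parameters were derived by non-compartmental analysis and are reported as mean ± SD.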
# [6] = Clearance in Sprague-Dawley rat at 5 mg/kg, po; type: ADME, organism-based; parameters: dose 5 mg/kg, route oral; details: in vivo; summary of the method: as §2
# [7] = MRT (0 to infinity) in Sprague-Dawley rat at 5 mg/kg, po; type: ADME, organism-based; parameters: dose 5 mg/kg, route oral; details: in vivo; summary of the method: as §2
# [8] = MRT (0 to t) in Sprague-Dawley rat at 5 mg/kg, po; type: ADME, organism-based; parameters: dose 5 mg/kg, route oral; details: in vivo; summary of the method: as §2
# [9] = AUC (0 to infinity) in Sprague-Dawley rat at 5 mg/kg, po; type: ADME, organism-based; parameters: dose 5 mg/kg, route oral, time infinity; details: plasma; summary of the method: as §2
# [10] = AUC (0 to t) in Sprague-Dawley rat at 5 mg/kg, po; type: ADME, organism-based; parameters: dose 5 mg/kg, route oral; details: plasma; summary of the method: as §2
# [11] = Cmax in Sprague-Dawley rat at 5 mg/kg, po; type: ADME, organism-based; parameters: dose 5 mg/kg, route oral; details: in vivo; summary of the method: as §2
# [12] = Tmax in Sprague-Dawley rat at 5 mg/kg, po; type: ADME, organism-based; parameters: dose 5 mg/kg, route oral; details: in vivo; summary of the method: as §2
# Mus musculus [13] = assay: Antidiabetic activity in oral glucose loaded ICR mouse assessed as reduction of blood glucose AUC (0 to 120 mins) at 50 mg/kg, po; type: functional, organism-based; parameters: dose 50 mg/kg
# Summary of the method: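 Male ICR mice were fasted overnight and dosed orally at 50 mg/kg in 0.25% CMC vehicle (n = 7–8 per group), 30 min before an oral glucose load of 4 g/kg. Tail-clip blood glucose was measured before dosing and at 0, 15, 30, 60 and 120 min after the load. AUC0–120 min was calculated by the trapezoidal rule using each animal's 0-min glucose as its baseline.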
# Mus musculus [14] = assay: Toxicity in oral glucose loaded ICR mouse assessed as effect on size of the gallbladder at 50 mg/kg, po; type: organism-based; parameters: dose 50 mg/kg, route oral; details: in vivo
# Summary of the method: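 Male ICR mice from the OGTT (oral dose 50 mg/kg in 0.25% CMC, n = 7–8 per group) were re-fed for 2 h after the test. The gallbladders were then ligated and removed. Gallbladder size was measured by vernier caliper. Bile weight was taken as the gross weight of gallbladder with bile minus the net gallbladder weight.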
Structure (SMILES),Activity [2] [%],EC50 [3] [nM],EC50 [4] [nM],also measured
O=S(=O)(NCc1c(-c2ccccc2F)ccnc1-c1ccccc1)c1cc(C(F)(F)F)cc(C(F)(F)F)c1,,,,Activity [1]: 18%
CC(c1cc(C(F)(F)F)cc(C(F)(F)F)c1)N(Cc1cnccc1-c1ccccc1)C(=O)c1ccco1 (racemic),119,1180,310,
CCC(c1cc(C(F)(F)F)cc(C(F)(F)F)c1)N(Cc1cnccc1-c1ccccc1)C(=O)c1ccco1 (racemic),,,1230,
O=S(=O)(NCc1cnccc1-c1ccccc1F)c1cc(C(F)(F)F)cc(C(F)(F)F)c1,148,820,63,
CC[C@H]1[C@@H](O)[C@@H]2[C@H](C[C@H](O)[C@]3(C)[C@@H]([C@H](C)C[C@H](C)C(=O)O)CC[C@@H]23)[C@@]2(C)CC[C@@H](O)C[C@@H]12,100,,,
O=C(c1ccsc1)N(Cc1cnccc1-c1ccccc1F)S(=O)(=O)c1cc(C(F)(F)F)cc(C(F)(F)F)c1,146,1090,53,
O=C(C1CCCCC1)N(Cc1cc(C(F)(F)F)cc(C(F)(F)F)c1)Cc1cnccc1-c1ccccc1,,,,Activity [1]: 19%
CCC(NCc1cnccc1-c1ccccc1F)c1cc(C(F)(F)F)cc(C(F)(F)F)c1 (racemic),,,384,
N#CC(NCc1cnccc1-c1c(F)cccc1F)c1cc(C(F)(F)F)cc(C(F)(F)F)c1 (racemic),123,100,51,
NCc1cnccc1-c1ccccc1F,,,,Activity [1]: 1%
O=C(c1ccco1)N(Cc1cnccc1-c1ccccc1F)S(=O)(=O)c1cc(C(F)(F)F)cc(C(F)(F)F)c1,139,910,32,
O=S(=O)(c1cc(C(F)(F)F)cc(C(F)(F)F)c1)N(Cc1ccccc1)Cc1cnccc1-c1ccccc1F,,,2100,
CCCN(Cc1cnccc1-c1ccccc1F)C(C#N)c1cc(C(F)(F)F)cc(C(F)(F)F)c1 (racemic),,,466,
O=C(NCc1cnccc1-c1ccccc1F)c1cc(C(F)(F)F)cc(C(F)(F)F)c1,,,,Activity [1]: 46%
N#CC(NCc1cnccc1-c1ccccc1F)c1cc(C(F)(F)F)cc(C(F)(F)F)c1 (racemic),121,150,35,half-life [5]: 138 min; CL/F [6]: 1520 mL/min/kg; MRT inf [7]: 3.6 h; MRT last [8]: 2.6 h; AUC(0-inf) [9]: 55 ng·h/mL; AUC(0-t) [10]: 49.1 ng·h/mL; Cmax [11]: 16.3 ng/mL; Tmax [12]: 1.9 h; Activity (Mus musculus [13]): inactive; Activity (Mus musculus [14]): Non-toxic
N#CC(NCc1cnccc1-c1ccccc1)c1cc(C(F)(F)F)cc(C(F)(F)F)c1 (racemic),120,370,61,
N#CC(c1cc(C(F)(F)F)cc(C(F)(F)F)c1)N(Cc1ccco1)Cc1cnccc1-c1ccccc1F (racemic),,,892,
CCOc1nccc(-c2ccccc2F)c1CNS(=O)(=O)c1cc(C(F)(F)F)cc(C(F)(F)F)c1,,,,Activity [1]: 18%
O=C(O)C(NCc1cnccc1-c1ccccc1F)c1cc(C(F)(F)F)cc(C(F)(F)F)c1 (stereo unspecified),,,,Activity [1]: 16%
O=C(c1ccccc1)N(Cc1cnccc1-c1ccccc1F)S(=O)(=O)c1cc(C(F)(F)F)cc(C(F)(F)F)c1,144,850,31,
O=C1COc2nccc(-c3ccccc3F)c2CN1Cc1cc(C(F)(F)F)cc(C(F)(F)F)c1,130,,,
O=S(=O)(NCc1c(-c2ccccc2F)ccnc1Cl)c1cc(C(F)(F)F)cc(C(F)(F)F)c1,,,406,
Fc1ccccc1-c1ccncc1CNCc1cc(C(F)(F)F)cc(C(F)(F)F)c1,,,458,
O=S(=O)(NCc1cnccc1-c1c(F)cccc1F)c1cc(C(F)(F)F)cc(C(F)(F)F)c1,123,550,62,
CC(NCc1cnccc1-c1ccccc1F)c1cc(C(F)(F)F)cc(C(F)(F)F)c1 (racemic),117,2040,204,
COC(=O)C(NCc1cnccc1-c1ccccc1F)c1cc(C(F)(F)F)cc(C(F)(F)F)c1 (stereo unspecified),,,440,
O=C(c1ccco1)N(Cc1cc(C(F)(F)F)cc(C(F)(F)F)c1)Cc1cnccc1-c1ccccc1F,,,500,

# Continued, in another order:
Activity [2] [%],EC50 [3] [nM],EC50 [4] [nM],Structure (SMILES),also measured
,,4080,O=C(c1ccncc1)N(Cc1cc(C(F)(F)F)cc(C(F)(F)F)c1)Cc1cnccc1-c1ccccc1,
,,910,CC(=O)N(Cc1cc(C(F)(F)F)cc(C(F)(F)F)c1)Cc1cnccc1-c1ccccc1,
111,230,120,O=C(c1ccsc1)N(Cc1cc(C(F)(F)F)cc(C(F)(F)F)c1)Cc1cnccc1-c1ccccc1,
127,300,260,O=C(c1cccs1)N(Cc1cc(C(F)(F)F)cc(C(F)(F)F)c1)Cc1cnccc1-c1ccccc1,
,,7430,O=C(c1ccc(Cl)cc1)N(Cc1cc(C(F)(F)F)cc(C(F)(F)F)c1)Cc1cnccc1-c1ccccc1,
,,1270,CCC(=O)N(Cc1cc(C(F)(F)F)cc(C(F)(F)F)c1)Cc1cnccc1-c1ccccc1,
,,350,O=C(c1ccccc1)N(Cc1cc(C(F)(F)F)cc(C(F)(F)F)c1)Cc1cnccc1-c1ccccc1,
,,470,O=C(c1ccco1)N(Cc1cc(C(F)(F)F)cc(C(F)(F)F)c1)Cc1cnccc1-c1ccccc1,
,,320,O=C(c1ccoc1)N(Cc1cc(C(F)(F)F)cc(C(F)(F)F)c1)Cc1cnccc1-c1ccccc1,
,,580,FC(F)(F)c1cc(CNCc2cnccc2-c2ccccc2)cc(C(F)(F)F)c1,
